Here are results for 6 compounds from ChEMBL document CHEMBL1811907, “Chemical and biological evaluation of dipeptidyl boronic acid proteasome inhibitors for use in prodrugs and pro-soft drugs targeting solid tumors” (J Med Chem, 2011).

Usually inhibition stands for the share of the control response that was lost under treatment. A low value points to a weak effect. A word on the IC50: it is the concentration at which inhibition is half-maximal. Lower therefore signals greater potency. One may read the CC50 as the concentration giving 50% cytotoxicity. Read a high CC50 as lower toxicity to the cells.

One data set is filed under the species Mus musculus. In words: Inhibition of proteasome in mouse tumor cells relative to inhibition in blood cells. The data set is classed as subcellular. Particulars: concentration not given here.
Data set [1] is described as follows: Metabolic stability in human FSCLL cells assessed as aminopeptidase-mediated compound degradation at 10^-4 M after 24 hrs by LCMS analysis. Particulars: 100 µM. In kind it is ADME, cell-based. The method, boiled down: (§1)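 Intact cells, 2 × 10⁶ in 900 μL medium, incubated with inhibitor at 10⁻⁴ M for 24 h, 37 °C, 5% CO₂. Aliquots taken at time points and quenched in 1 M HCl containing Trp-Tyr internal standard. Analysed by ESI LCMS on C18 reversed phase.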

Data set [2] in a line: Inhibition of chymotrypsin-like activity of 20S proteasome using suc-LLVY-AMC as substrate preincubated for 10 mins before substrate addition at pH 7.6 by fluorescence assay. The procedure, abridged: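 Inhibitor from 0.1 M ethanol stock diluted into pH 7.6 buffer (25 mM HEPES, 0.5 mM EDTA) and equilibrated overnight at room temperature (24 h per text). SDS-activated 20S proteasome preincubated 10 min with inhibitor before Suc-LLVY-AMC; fluorescence ex 360/em 460 nm after 30 min. Quadruplicates; variable-slope sigmoidal fit.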

A short description of data set [3]: Metabolic stability in human FSCLL cells assessed as cell lysate-mediated compound degradation at 10^-4 M after 24 hrs by LCMS analysis. Particulars: 100 µM. The data set is classed as ADME, cell-based.
Data set [4] in a line: Ratio of CC50 for human follicular small-cell lymphocytic leukemia cells to IC50 for intracellular chymotrypsin-like activity of 20S proteasome in human HEK293 cells.
In data set [5] the test system is HEK293. In words: Metabolic stability in human HEK293 cells assessed as aminopeptidase-mediated compound degradation at 10^-4 M after 24 hrs by LCMS analysis. In kind it is ADME, cell-based. Particulars: hek293, 24 h, 100 µM. The method, boiled down: as §1
A short description of data set [6]: Cytotoxicity against human FSCLL cells after 24 hrs by MTT assay. The data set is classed as cell-based. The method, boiled down:
(§2)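 Cells seeded at 3.2 × 10⁴ per well, grown 24 h at 37 °C, 5% CO₂, then exposed to inhibitor dilutions 24 h. Inhibitor from 0.1 M ethanol stock, pre-equilibrated overnight in pH 2.0 or pH 7.6 buffer. MTT (5 mg/mL) added for 3 h; formazan dissolved overnight in acidic Triton/isopropanol; A570 read. Quadruplicates; variable-slope sigmoidal fit.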
On the technique in general: Tetrazolium dyes change colour on reduction, which living cells bring about.

A short description of data set [7]: Ratio of CC50 for human follicular small-cell lymphocytic leukemia cells to IC50 for chymotrypsin-like activity of 20S proteasome at pH 2.0.
The subject of data set [8] is HEK293. In words: Ratio of IC50 for intracellular chymotrypsin-like activity of 20S proteasome in human HEK293 cells to IC50 for in vitro chymotrypsin-like activity of 20S proteasome. In kind it is cell-based.
The nature of data set [9]: Inhibition of chymotrypsin-like activity of 20S proteasome using suc-LLVY-AMC as substrate preincubated for 10 mins before substrate addition at pH 2.0 by fluorescence assay. The procedure, abridged:
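Inhibitor from 0.1 M ethanol stock diluted into pH 2.0 buffer (0.148 M HCl, 0.052 M KCl) and equilibrated overnight at room temperature (24 h per text). 20S proteasome SDS-activated, preincubated 10 min with inhibitor; Suc-LLVY-AMC added; fluorescence (ex 360/em 460 nm) read after 30 min. Assay-well pH checked. Quadruplicates; variable-slope sigmoidal fit.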

Data set [10] concerns HEK293. In words: Metabolic stability in human HEK293 cells assessed as cell lysate-mediated compound degradation at 10^-4 M after 24 hrs by LCMS analysis. In kind it is ADME, cell-based. As to conditions: hek293, 24 h, 100 µM.
A short description of data set [11]: Inhibition of intracellular chymotrypsin-like activity of 20S proteasome in human HEK293 cells after 24 hrs by fluorescence plate reader. The data set is classed as cell-based. As to conditions: HEK293, 24 h. The method, boiled down: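 HEK 293 ZsGreen proteasome-sensor cells (stable ZsGreen–ornithine decarboxylase degron fusion, G418 maintenance) seeded 3.2 × 10⁴ per well, grown 24 h. Then 24 h with inhibitor at 37 °C, 5% CO₂. Cells lysed in HEPES/EDTA/5% Triton buffer for 1 h; fluorescence ex 485/em 535 nm. Quadruplicates; variable-slope sigmoidal fit.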

Data set [12] is described as follows: Cytotoxicity against human HEK293 cells after 24 hrs by MTT assay. In kind it is cell-based. The method, boiled down:
as §2

With `CC(C)C[C@H](NC(=O)CNC(=O)c1cc(Cl)ccc1Cl)B1OC(=O)CC(CC(=O)O)(C(=O)O)O1` (stereo not given in full), the inhibition in the data set filed under Mus musculus worked out at 74.9%.

For `CC(C)C[C@H](NC(=O)[C@H](C)N)B(O)O`, the Stability result (in data set [1]; in data set [3]; in the data set on HEK293 [5]; in the data set with HEK293 [10]) was “Stable” throughout. Moreover, the half-inhibitory concentration (IC50) in data set [2] is 360 nM; in [9] it was 50 nM; in [11], more than 10000 nM. Also, the “Ratio CC50/IC50” value in data set [4] is recorded as less than 0.3; in data set [7] it was 64. The compound also yielded a CC50 at 24 h in data set [6] of 3200 nM. For the same compound, the Ratio IC50 in the data set with HEK293 [8] was more than 200.

For `CC(C)C[C@H](NC(=O)[C@H](Cc1ccccc1)NC(=O)[C@@H](N)CC(C)C)B(O)O`, the Stability entry (in data set [3]; with HEK293 [10]) was “Unstable” in each case.

`CC(C)C[C@H](NC(=O)[C@@H](N)Cc1ccccc1)B(O)O`: the Stability result (in data set [1]; in [3]; with HEK293 [5]; in the data set with HEK293 [10]) was “Stable” throughout. For the same compound, the IC50 in data set [2] was 140 nM; in [9], 37 nM; in [11] it was more than 10000 nM. Also, the “Ratio CC50/IC50” value is on record as less than 0.01 in [4] and 2.4 in data set [7]. Besides, the CC50 at 24 h in [6] is 90 nM. For the same compound, the Ratio IC50 in the data set with HEK293 [8] was more than 270.

On to `CC(C)C[C@H](NC(=O)CN)B(O)O`, for which the Stability result (in data set [1]; in [3]; with HEK293 [5]; with HEK293 [10]) was “Stable” throughout. For the same compound, the values for the IC50 in [2], in data set [9] and in [11] were 430 nM, 21 nM and more than 10000 nM, respectively. Also, the entries for the “Ratio CC50/IC50” value in data set [4] and in [7] were less than 0.07 and 30, respectively. In data set [6], this compound registered a CC50 at 24 h of 670 nM. Also, the Ratio IC50 with HEK293 [8] was more than 470.

On to `CC(C)C[C@H](NC(=O)[C@H](Cc1ccccc1)NC(=O)c1cnccn1)B(O)O` [BORTEZOMIB], for which the IC50 in data set [2] is 14 nM; in data set [9] it was 10 nM; in data set [11], 27 nM. Further, the results for the “Ratio CC50/IC50” value in data set [4] and in [7] were 0.16 and 0.4, respectively. Further, the CC50 at 24 h in data set [12] worked out at 347 nM; in data set [6], 4 nM. Besides, the inhibition in the data set filed under Mus musculus worked out at 44.8%. Further, in the data set on HEK293 [8], the Ratio IC50 was found to be 2.7.
